Assay results taken from PubChem BioAssay AID624015 (Broad Institute, 2012).

Target: Scavenger receptor class B member 1 (Mus musculus) (UniProt Q61009)
Assay: SR-BI C384S cholesterol efflux blockers – cell-based, ldlA CHO C384S mutant, [3H]cholesterol, powder samples, set 2, mechanism study for SR-BI HDL uptake inhibitor project, dose response (AID 624015)
Conditions: [3H]cholesterol efflux to HDL
Summary of the method: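 Assay system: ldlA CHO cells expressing Cys384S-mutant SR-BI, radiolabel-loaded. Incubation: 1 h compound pre-incubation, then 2 h HDL efflux, 37 °C. Buffer or medium: HEPES pH 7.4 buffered medium, FAF-BSA equilibrated. Detection: scintillation counting, medium and cell lysate.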

Sequence of Scavenger receptor class B member 1 (Mus musculus) (Q61009 whole entry, looked up): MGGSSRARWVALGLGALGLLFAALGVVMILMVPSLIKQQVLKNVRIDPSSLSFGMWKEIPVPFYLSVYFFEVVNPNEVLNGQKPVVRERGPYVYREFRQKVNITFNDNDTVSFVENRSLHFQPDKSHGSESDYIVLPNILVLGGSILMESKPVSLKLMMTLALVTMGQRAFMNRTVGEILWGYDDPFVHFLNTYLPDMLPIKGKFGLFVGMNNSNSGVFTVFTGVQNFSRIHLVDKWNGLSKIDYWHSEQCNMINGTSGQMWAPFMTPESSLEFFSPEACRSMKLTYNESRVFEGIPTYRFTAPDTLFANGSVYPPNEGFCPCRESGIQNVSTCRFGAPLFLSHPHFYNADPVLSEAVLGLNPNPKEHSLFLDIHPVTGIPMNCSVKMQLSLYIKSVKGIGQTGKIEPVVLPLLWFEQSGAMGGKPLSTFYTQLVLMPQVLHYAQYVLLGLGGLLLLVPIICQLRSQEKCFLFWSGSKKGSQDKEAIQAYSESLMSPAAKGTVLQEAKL

AC50: 250 nM
SMILES: CC(C)NC(=O)Nc1ccc2c(c1)C(=O)N([C@H](C)CO)C[C@@H](C)[C@H](CN(C)S(=O)(=O)c1ccc(Cl)cc1)O2
